In ChEMBL document CHEMBL4196152, “Controlling Ca2+ Permeable α-Amino-3-hydroxy-5-methyl-4-isoxazolepropionic Acid (AMPA) Receptors with Photochromic Ion Channel Blockers” (J Med Chem, 2018) one finds inhibition, IC50 and Ratio IC50 data, which are given here for 15 compounds.

What all share (type): cell-based
Assay [1] has as its target Glutamate receptor 1 (Rattus norvegicus) (UniProt P19490). The assay can be described thus: Inhibition of rat GluA1 flip isoform expressed in Xenopus laevis oocytes assessed as inhibition of L-Glu-evoked currents at 100 nM under dark condition at -80 mV membrane potential by two electrode voltage-clamp assay. A digest of the protocol:
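TEVC on stage V–VI Xenopus laevis oocytes injected with GluA1 cRNA (13–46 nL) and recorded 1–3 days later at −80 mV and 23 °C. Bath solution (mM): 115 NaCl, 2 KCl, 5 HEPES, 1.8 BaCl₂, pH 7.6. Antagonist was co-applied with 300 µM L-glutamate in a dark room. Current was normalized to agonist alone; mean ± SEM, n = 3–16 oocytes.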

For assay [2], the target named is T1, Glutamate NMDA receptor; Grin1/Grin2a (Rattus norvegicus) (UniProt P35439+Q00959). The assay can be described thus: Inhibition of rat GluN1a/GluN2A expressed in Xenopus laevis oocytes assessed as inhibition of L-Glu and Gly-evoked currents at 100 nM under dark condition at -80 mV membrane potential by two electrode voltage-clamp assay. A digest of the protocol: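 Xenopus laevis oocytes (stage V–VI) were injected with GluN1 and GluN2A cRNA at a 1:10 ratio. Two-electrode voltage clamp was done 1–3 days post-injection at −80 mV and 23 °C in 115 NaCl/2 KCl/5 HEPES/1.8 BaCl₂ (mM), pH 7.6. Antagonist was co-applied with 100 µM L-glutamate plus 100 µM glycine in a dark room. Current was normalized to agonist-only; mean ± SEM, n = 3–16.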

Assay [3] deals with T2, Glutamate NMDA receptor; Grin1/Grin2a (Rattus norvegicus, UniProt P35439+Q00959). Description: Inhibition of rat GluN1a/GluN2A expressed in Xenopus laevis oocytes assessed as inhibition of L-Glu and Gly-evoked currents under dark condition at -80 mV membrane potential by two electrode voltage-clamp assay. A digest of the protocol: (§1)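 Oocytes injected with a 1:10 GluN1:GluN2A cRNA ratio and clamped at −80 mV by TEVC, 23 °C. Bath: 115 NaCl, 2 KCl, 5 HEPES, 1.8 BaCl2 (mM), pH 7.6. Antagonist co-applied with 100 µM L-Glu plus 100 µM glycine; response normalized to agonist alone. Dark runs done in a dark room. IC50 fitted with a Hill equation to pooled data from 3–10 oocytes.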
In general terms: In two-electrode clamp one electrode senses voltage and the other passes current.

Assay [4] has as its target T2, Glutamate NMDA receptor; Grin1/Grin2a. The assay can be described thus: Inhibition of rat GluN1a/GluN2A expressed in Xenopus laevis oocytes assessed as inhibition of L-Glu and Gly-evoked currents under illumination with blue light at 470 nanometer condition at -80 mV membrane potential by two electrode voltage-clamp assay. A digest of the protocol: as §1
In assay [5] the target is T3, Glutamate receptor 1 (Rattus norvegicus, UniProt P19490). The assay can be described thus: Inhibition of rat GluA1 flip isoform expressed in Xenopus laevis oocytes assessed as inhibition of L-Glu-evoked currents under dark condition at -80 mV membrane potential by two electrode voltage-clamp assay. Summed up:
(§2)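 TEVC at −80 mV, 23 °C, on oocytes 1–3 days after cRNA injection. Bath: 115 NaCl, 2 KCl, 5 HEPES, 1.8 BaCl2 (mM), pH 7.6. Antagonist co-applied with 300 µM L-Glu; current normalized to agonist alone. Dark runs done in a dark room. IC50 from pooled data of 3–10 oocytes, fitted with a Hill equation. Single-concentration screens used 100 nM and 10 nM.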

Assay [6] deals with T1, Glutamate NMDA receptor; Grin1/Grin2a (Rattus norvegicus). The assay can be described thus: Inhibition of rat GluN1a/GluN2A expressed in Xenopus laevis oocytes assessed as inhibition of L-Glu and Gly-evoked currents at 100 nM under illumination with blue light at 470 nanometer condition at -80 mV membrane potential by two electrode voltage-clamp assay. Summed up:
as §1

Assay [7] concerns the target Glutamate receptor 1 (Rattus norvegicus) (UniProt P19490). The assay can be described thus: Inhibition of rat GluA1 flip isoform expressed in Xenopus laevis oocytes assessed as inhibition of L-Glu-evoked currents at 100 nM under illumination with blue light at 470 nanometer at -80 mV membrane potential by two electrode voltage-clamp assay. Summed up:
as §2

For assay [8], the target named is T3, Glutamate receptor 1. The assay can be described thus: Inhibition of rat GluA1 flip isoform expressed in Xenopus laevis oocytes assessed as inhibition of L-Glu-evoked currents under illumination with blue light at 470 nanometer at -80 mV membrane potential by two electrode voltage-clamp assay. Summed up:
as §2

Assay [9] concerns the target T1, Glutamate NMDA receptor; Grin1/Grin2a (Rattus norvegicus). The assay can be described thus: Ratio of IC50 for inhibition of rat GluN1a/GluN2A expressed in Xenopus laevis oocytes under illumination with blue light at 470 nanometer condition to IC50 for inhibition of rat GluN1a/GluN2A expressed in Xenopus laevis oocytes under dark condition. Summed up: as §1

Glutamate receptor 1 (Rattus norvegicus), sequence (P19490 whole entry, canonical isoform): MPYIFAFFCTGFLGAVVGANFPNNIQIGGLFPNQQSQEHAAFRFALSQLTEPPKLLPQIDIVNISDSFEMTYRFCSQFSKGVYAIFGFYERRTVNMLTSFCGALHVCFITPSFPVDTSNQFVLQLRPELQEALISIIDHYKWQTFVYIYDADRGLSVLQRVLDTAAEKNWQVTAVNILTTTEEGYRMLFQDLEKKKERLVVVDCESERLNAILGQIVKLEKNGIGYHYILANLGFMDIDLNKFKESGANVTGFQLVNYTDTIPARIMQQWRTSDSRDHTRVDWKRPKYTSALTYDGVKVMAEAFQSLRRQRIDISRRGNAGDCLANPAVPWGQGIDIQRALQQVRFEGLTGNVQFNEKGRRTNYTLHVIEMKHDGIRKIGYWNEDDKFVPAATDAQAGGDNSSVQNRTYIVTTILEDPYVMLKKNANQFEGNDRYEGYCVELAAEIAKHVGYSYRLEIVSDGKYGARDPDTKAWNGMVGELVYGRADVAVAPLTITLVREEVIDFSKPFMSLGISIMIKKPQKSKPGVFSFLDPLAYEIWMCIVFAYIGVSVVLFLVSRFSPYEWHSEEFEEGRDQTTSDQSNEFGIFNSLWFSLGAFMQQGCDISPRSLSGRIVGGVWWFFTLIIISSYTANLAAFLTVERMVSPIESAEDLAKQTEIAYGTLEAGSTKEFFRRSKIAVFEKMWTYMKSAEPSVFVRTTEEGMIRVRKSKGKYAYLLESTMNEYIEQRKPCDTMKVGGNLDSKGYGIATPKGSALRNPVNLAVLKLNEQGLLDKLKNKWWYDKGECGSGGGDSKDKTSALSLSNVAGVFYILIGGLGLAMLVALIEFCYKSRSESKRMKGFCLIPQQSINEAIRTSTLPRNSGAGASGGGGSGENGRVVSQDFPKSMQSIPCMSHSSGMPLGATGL
T3 sequence (P19490 whole entry, canonical isoform): as above

As to `CN(C)c1ccc(/N=N/c2cccc(C(=O)N[C@@H](CC(N)=O)C(=O)NCCCCNCCCCCCCCNC(=O)[C@@H](N)CCCNC(=N)N)c2)cc1`, in assay [1], the inhibition was > 70%.
Same read-out and setting: in the case of `CCN(CC)c1ccc(/N=N/c2ccc(C(=O)N[C@@H](CC(N)=O)C(=O)NCCCCCCCCCNCCCNC(=O)[C@@H](N)CCCNC(=N)N)cc2)cc1` it was 20 to 50%.
For `N=C(N)NCCC[C@H](N)C(=O)NCCCCCCCCNCCCCNC(=O)[C@H](CC(N)=O)NC(=O)c1cccc(/N=N/c2ccccc2)c1`, in assay [2], the inhibition is 70 to 80%.
As to `N=C(N)NCCC[C@H](N)C(=O)NCCCNCCCCCCCCCNC(=O)c1cccc(/N=N/c2ccccc2)c1`, in [2], the inhibition was 70 to 80%.
As for `CCN(CC)c1ccc(/N=N/c2ccc(C(=O)NCCCCCCCCCNCCCNC(=O)[C@@H](N)CCCNC(=N)N)cc2)cc1`, the inhibition in assay [1] lay in the range of 20 to 50%.
The same measure, in the same setting: in the case of `CCN(CC)c1ccc(/N=N/c2cccc(C(=O)NCCCCCCCCCNCCCNC(=O)[C@@H](N)CCCNC(=N)N)c2)cc1` it was 20 to 50%.
For `N=C(N)NCCC[C@H](N)C(=O)NCCCCCCCCNCCCCNC(=O)[C@H](CC(N)=O)NC(=O)c1ccc(/N=N/c2ccccc2)cc1`, the inhibition in [2] fell in the range of 70 to 80%.
As to `CCN(CC)c1ccc(/N=N/c2ccc(C(=O)N[C@@H](CC(N)=O)C(=O)NCCCCCCCCNCCCCNC(=O)[C@@H](N)CCCNC(=N)N)cc2)cc1`, the IC50 in assay [3] was determined as 1100 nM; in assay [4] it was 1200 nM; at Glutamate receptor 1 [5] it was 8 nM; at Glutamate receptor 1 [8], 61 nM. Moreover, the inhibition in assay [6] was < 5%; in assay [7] it was 20%; in [1], 60%; in assay [2] it was < 5%. Besides, the Ratio IC50 in assay [9] was 8.
Regarding `CN(C)c1ccc(/N=N/c2cccc(C(=O)N[C@@H](CC(N)=O)C(=O)NCCCCCCCCCNCCCNC(=O)[C@@H](N)CCCNC(=N)N)c2)cc1`, in assay [1], the inhibition lay within 20 to 50%.
Still for that read-out and setting: with `CN(C)c1ccc(/N=N/c2cccc(C(=O)NCCCCCCCCCNCCCNC(=O)[C@@H](N)CCCNC(=N)N)c2)cc1` the figure was 20 to 50%; with `CN(C)c1ccc(/N=N/c2ccc(C(=O)N[C@@H](CC(N)=O)C(=O)NCCCCCCCCCNCCCNC(=O)[C@@H](N)CCCNC(=N)N)cc2)cc1`, 20 to 50%; with `CN(C)c1ccc(/N=N/c2ccc(C(=O)N[C@@H](CC(N)=O)C(=O)NCCCCNCCCCCCCCNC(=O)[C@@H](N)CCCNC(=N)N)cc2)cc1`, > 70%.
The same measure, in the same setting: in the case of `CN(C)c1ccc(/N=N/c2ccc(C(=O)NCCCCCCCCCNCCCNC(=O)[C@@H](N)CCCNC(=N)N)cc2)cc1` it was 20 to 50%; in that of `CCN(CC)c1ccc(/N=N/c2cccc(C(=O)N[C@@H](CC(N)=O)C(=O)NCCCCNCCCCCCCCNC(=O)[C@@H](N)CCCNC(=N)N)c2)cc1`, > 70%.
Same read-out and setting: in the case of `CCN(CC)c1ccc(/N=N/c2cccc(C(=O)N[C@@H](CC(N)=O)C(=O)NCCCCCCCCCNCCCNC(=O)[C@@H](N)CCCNC(=N)N)c2)cc1` it was 20 to 50%.

The term inhibition denotes the drop in the measured response relative to a control, in per cent. As a reminder, the IC50 is the midpoint of a concentration-inhibition curve.
